From ChEMBL document CHEMBL5113516, “2-(Fluoromethoxy)-4'-(S-methanesulfonimidoyl)-1,1'-biphenyl (UCM-1306), an Orally Bioavailable Positive Allosteric Modulator of the Human Dopamine D1 Receptor for Parkinson's Disease” (J Med Chem, 2022)
Calls of active or inactive are those of the source. The calls are words filed in the database; no cut-off is given here.

Experiments:
[1] = molecular target: D(1A) dopamine receptor (Homo sapiens) (UniProt P21728); experiment: Positive allosteric modulation of D1R expressed in human SK-N-MC cells assessed as potentiation of DA-induced cAMP production pretreated with compound for 15 mins followed by dopamine addition measured after 15 mins by HTRF assay relative to control; assay type: functional, cell-based; conditions: dose 0.1-10 µM, time 30.0 min
Sequence of D(1A) dopamine receptor (Homo sapiens) (P21728 whole entry): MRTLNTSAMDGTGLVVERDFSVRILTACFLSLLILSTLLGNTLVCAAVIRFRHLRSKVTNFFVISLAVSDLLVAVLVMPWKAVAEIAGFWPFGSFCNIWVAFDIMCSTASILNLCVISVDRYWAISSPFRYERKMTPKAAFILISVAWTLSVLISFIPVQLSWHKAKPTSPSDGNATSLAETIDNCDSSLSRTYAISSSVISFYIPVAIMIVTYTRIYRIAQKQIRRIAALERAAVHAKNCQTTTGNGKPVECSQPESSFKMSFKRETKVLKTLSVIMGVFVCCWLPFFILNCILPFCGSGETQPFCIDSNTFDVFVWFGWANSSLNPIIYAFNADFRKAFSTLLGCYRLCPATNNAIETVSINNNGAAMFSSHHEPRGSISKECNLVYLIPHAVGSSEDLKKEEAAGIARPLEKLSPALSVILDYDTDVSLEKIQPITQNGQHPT
How it was run: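 Human SK-N-MC neuroblastoma cells with endogenous D1R, seeded at 1×10^4 cells/well in Opti-MEM with 500 μM IBMX. Preincubated with 10 μM compound for 15 min at 25 °C, then dopamine concentration–response for 15 min at 25 °C. Lysed and cAMP read by HTRF. Change in dopamine Emax used; >20% potentiation taken as a potential PAM.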

Mus musculus [2] = experiment: Anti-parkinson activity in reserpine induced C57BL/6 mouse model assessed as decrease in locomotion at 100 to 400 mg/kg, ip measured for 60 mins; assay type: functional, organism-based; conditions: dose 100-400 mg/kg
How it was run: (§1)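 Male C57BL/6 mice (22–25 g), n = 10/group, given reserpine 2.5 mg/kg sc (DMSO/saline). 20 h later dosed with vehicle or 30 mg/kg po (5% NMP + 5% solutol HS-15 + 90% saline), and/or L-DOPA 100 or 400 mg/kg ip plus carbidopa 100 mg/kg ip 30 min before recording. Placed in cage 15 min after the po dose. Total distance travelled over 60 min by video tracking.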

[3] = Toxicity in cocaine-induced hyperactive C57BL/6 mouse model assessed as hyperlocomotion at 1 mg/kg, ip pretreated for 15 mins followed by cocaine addition measured after 15 mins; assay type: organism-based; conditions: in vivo, 0.5 h, time 30 min
How it was run: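 Three-month-old male C57BL/6J mice, 8 per group, habituated to injections for 5 days. Given 1 mg/kg ip in sterile saline (20 mL/kg) 15 min before cocaine 20 mg/kg sc. Placed in a 50 cm open field 5 min after cocaine. Horizontal locomotion (total distance, cm) video-tracked in 2 min blocks over 30 min.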

Mus musculus [4] = experiment: Anti-parkinson activity in reserpine induced C57BL/6 mouse model assessed as decrease in locomotion at 30 mg/kg, po measured for 60 mins; assay type: functional, organism-based; how it was run: as §1
Mus musculus [5] = experiment: Cognitive enhancing effect in C57BL/6J mouse assessed as ratio of novel to familiar at 1 mg/kg, ip by novel object recognition test; assay type: functional, organism-based; conditions: time 24-96 hrs
How it was run: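 Three-month-old male C57BL/6J mice, 8 per condition. After 5 min habituation to an empty 40 cm open field, given 1 mg/kg ip or vehicle (0.9% NaCl). 20 min later, 10 min acquisition with two identical objects. Later 10 min test sessions at 24 and 96 h. Nose/forepaw exploration scored. Discrimination ratio = (novel − familiar)/total exploration time.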

[6] = Ratio of drug concentration in brain to plasma in BALB/c mouse plasma at 5 mg/kg, po administered as single dose measured 0.5 to 4 hrs; assay type: ADME, organism-based; conditions: time 0.5-4 hrs
How it was run: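 Male BALB/c mice given a single oral dose of 5 mg/kg. Plasma, brain and CSF levels measured over time. Brain-to-plasma concentration ratios calculated between 0.5 and 4 h.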

[7] = filed as positive allosteric modulator

Row | SMILES | Emax [1] [%] | further results
1 | CNS(=O)(=O)c1ccc(-c2ccccc2OCF)cc1 | 38 | –
2 | O=Cc1ccc(-c2ccc(OCF)cc2)cc1 | 29 | –
3 | O=Cc1ccc(-c2cccc(OCF)c2)cc1 | 25 | –
4 | O=Cc1ccc(-c2ccccc2OC(F)F)cc1 | – | Emax [1, 7]: 45%
5 | O=Cc1ccc(-c2ccccc2SC(F)F)cc1 | – | Emax [1, 7]: 44%
6 | O=Cc1ccc(-c2ccccc2SCF)cc1 | 14 | –
7 | O=Cc1ccc(-c2ccc(OC(F)F)cc2)cc1 | 35 | –
8 | CS(=N)(=O)c1ccc(-c2ccccc2OCF)cc1Cl (centres undefined) | 12 | –
9 | CN=S(C)(=O)c1ccc(-c2ccccc2OCF)cc1 (centres undefined) | 30 | –
10 | O=C(O)c1ccc(-c2ccccc2OCF)cc1 | 7 | –
11 | NC(=O)c1ccc(-c2ccccc2OCF)cc1 | 16 | –
12 | CS(=N)(=O)c1ccc(-c2ncccc2OCF)cc1 (centres undefined) | 1 | –
13 | CS(=N)(=O)c1ccc(-c2ccccc2OCF)c(Cl)c1 (centres undefined) | 20 | –
14 | C[S+]([O-])c1ccc(-c2ccccc2OCF)cc1 (racemic) | – | Emax [1, 7]: 60%
15 | NS(=O)(=O)c1ccc(-c2ccccc2OCF)cc1 | 31 | –
16 | CCS(=N)(=O)c1ccc(-c2ccccc2OCF)cc1 (centres undefined) | – | Emax [1, 7]: 54%
17 | CC(=O)c1ccc(-c2ccccc2OCF)cc1 | 11 | –
18 | O=Cc1cccc(-c2ccccc2OC(F)F)c1 | 12 | –
19 | CC[S+]([O-])c1ccc(-c2ccccc2OCF)cc1 (centres undefined) | 16 | –
20 | N[C@@H](Cc1ccc(O)c(O)c1)C(=O)O | – | Activity (Mus musculus [2]): Active
21 | O=Cc1ccc(-c2cccc(OC(F)F)c2)cc1 | 37 | –
22 | CS(=N)(=O)c1ccc(-c2ccccc2OCF)cc1 (racemic) | – | Activity [3]: Non-Toxic; Activity (Mus musculus [2]): Active; Activity (Mus musculus [4]): Active; Emax [1, 7]: 55%; Activity (Mus musculus [5]): Active; Kp [6]: 0.55
23 | COC(=O)c1ccc(-c2ccccc2OCF)cc1 | 28 | –
24 | O=Cc1cccc(-c2ccccc2OCF)c1 | 23 | –
